From ChEMBL document CHEMBL1212911, “Identification of potent and selective amidobipyridyl inhibitors of protein kinase D” (J Med Chem, 2010)

How the values were obtained:
[1] = biological target: Calcium/calmodulin-dependent protein kinase type 1D (Homo sapiens) (UniProt Q8IU85); test: Inhibition of CaMK1delta; conditions: concentration not given here
Procedure, shortened: (§1)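 Selectivity screen run externally (Invitrogen SelectScreen). Percent inhibition measured at 1 μM compound, mean of 2 measurements.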

[2] = biological target: Serine/threonine-protein kinase MARK2 (Homo sapiens) (UniProt Q7KZI7); test: Inhibition of human MARK2; conditions: concentration not given here; procedure, shortened: as §1
[3] = Half life in rats after 2 mg/kg intravenous dose; assay type: ADME, organism-based; parameters: dose 2 mg/kg, route intravenous; conditions: Sprague-Dawley, rat, in vivo
Procedure, shortened: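 Rats dosed iv 2 mg/kg (n = 2) or po 5 mg/kg (n = 3) in 10% NMP, 10% Cremophor, 80% pH 4.63 buffer. PK parameters derived from iv dosing, reported as mean ± SD.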

[4] = AUC (0 to 8 hrs) in Sprague-Dawley rat at 5 mg/kg, po; assay type: ADME, organism-based; parameters: time < 8 hr, dose 5 mg/kg, route oral; conditions: plasma
[5] = biological target: Calcium/calmodulin-dependent protein kinase type II subunit delta (Homo sapiens) (UniProt Q13557); test: Inhibition of human CaMK2delta; conditions: concentration not given here; procedure, shortened: as §1
[6] = biological target: G protein-coupled receptor kinase 5 (Homo sapiens) (UniProt P34947); test: Inhibition of human GRK5; conditions: concentration not given here; procedure, shortened: as §1
[7] = biological target: T1, Calcium/calmodulin-dependent protein kinase type IV (Homo sapiens) (UniProt Q16566); test: Inhibition of human CaMK4; conditions: concentration not given here; procedure, shortened: as §1
T1 sequence (whole entry): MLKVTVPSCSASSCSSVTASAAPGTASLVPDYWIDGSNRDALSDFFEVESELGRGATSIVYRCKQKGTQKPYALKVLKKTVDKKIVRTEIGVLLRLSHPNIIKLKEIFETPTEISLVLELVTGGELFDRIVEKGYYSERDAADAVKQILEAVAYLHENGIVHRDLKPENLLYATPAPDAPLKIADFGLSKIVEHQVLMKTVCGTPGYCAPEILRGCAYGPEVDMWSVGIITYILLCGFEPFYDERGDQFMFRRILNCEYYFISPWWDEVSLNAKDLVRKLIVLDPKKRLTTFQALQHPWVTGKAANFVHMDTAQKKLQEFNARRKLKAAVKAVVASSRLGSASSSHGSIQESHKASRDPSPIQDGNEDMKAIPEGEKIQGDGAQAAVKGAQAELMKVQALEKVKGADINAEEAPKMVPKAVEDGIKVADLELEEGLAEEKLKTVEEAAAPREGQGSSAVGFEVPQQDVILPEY

[8] = biological target: Protein kinase C delta type (Homo sapiens) (UniProt Q05655); test: Inhibition of human PKCdelta; conditions: concentration not given here; procedure, shortened: as §1
[9] = biological target: T2, Protein kinase C epsilon type (Homo sapiens) (UniProt Q02156); test: Inhibition of PKCepsilon; conditions: concentration not given here
T2 sequence (whole entry): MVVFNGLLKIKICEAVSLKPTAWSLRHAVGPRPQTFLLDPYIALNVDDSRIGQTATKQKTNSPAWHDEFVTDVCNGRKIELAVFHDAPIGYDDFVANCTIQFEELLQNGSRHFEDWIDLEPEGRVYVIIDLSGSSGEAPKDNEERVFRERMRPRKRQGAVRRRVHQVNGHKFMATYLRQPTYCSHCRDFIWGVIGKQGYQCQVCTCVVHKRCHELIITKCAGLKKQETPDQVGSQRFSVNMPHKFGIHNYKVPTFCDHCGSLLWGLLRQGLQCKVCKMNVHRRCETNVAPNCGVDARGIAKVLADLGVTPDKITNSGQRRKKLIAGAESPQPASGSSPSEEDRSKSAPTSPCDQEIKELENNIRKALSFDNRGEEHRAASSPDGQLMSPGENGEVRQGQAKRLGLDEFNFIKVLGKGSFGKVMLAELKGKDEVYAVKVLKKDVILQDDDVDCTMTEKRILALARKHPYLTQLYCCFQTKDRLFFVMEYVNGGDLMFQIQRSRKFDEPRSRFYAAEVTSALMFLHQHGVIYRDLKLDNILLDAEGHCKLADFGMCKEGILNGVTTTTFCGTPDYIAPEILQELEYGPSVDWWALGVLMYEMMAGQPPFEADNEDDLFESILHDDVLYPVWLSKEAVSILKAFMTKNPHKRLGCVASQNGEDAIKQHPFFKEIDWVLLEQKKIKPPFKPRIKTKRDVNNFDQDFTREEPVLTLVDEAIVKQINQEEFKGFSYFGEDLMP

[10] = biological target: Serine/threonine-protein kinase MARK1 (Homo sapiens) (UniProt Q9P0L2); test: Inhibition of human MARK1; conditions: concentration not given here; procedure, shortened: as §1
[11] = tested on: Caco-2; test: Ratio of permeability from basolateral to apical side to apical to basolateral side in human Caco-2 cells; assay type: ADME, cell-based
[12] = biological target: T3, Serine/threonine-protein kinase D2 (Homo sapiens, UniProt Q9BZL6); test: Inhibition of PKD2 by TR-FRET assay
T3 sequence (Q9BZL6 whole entry): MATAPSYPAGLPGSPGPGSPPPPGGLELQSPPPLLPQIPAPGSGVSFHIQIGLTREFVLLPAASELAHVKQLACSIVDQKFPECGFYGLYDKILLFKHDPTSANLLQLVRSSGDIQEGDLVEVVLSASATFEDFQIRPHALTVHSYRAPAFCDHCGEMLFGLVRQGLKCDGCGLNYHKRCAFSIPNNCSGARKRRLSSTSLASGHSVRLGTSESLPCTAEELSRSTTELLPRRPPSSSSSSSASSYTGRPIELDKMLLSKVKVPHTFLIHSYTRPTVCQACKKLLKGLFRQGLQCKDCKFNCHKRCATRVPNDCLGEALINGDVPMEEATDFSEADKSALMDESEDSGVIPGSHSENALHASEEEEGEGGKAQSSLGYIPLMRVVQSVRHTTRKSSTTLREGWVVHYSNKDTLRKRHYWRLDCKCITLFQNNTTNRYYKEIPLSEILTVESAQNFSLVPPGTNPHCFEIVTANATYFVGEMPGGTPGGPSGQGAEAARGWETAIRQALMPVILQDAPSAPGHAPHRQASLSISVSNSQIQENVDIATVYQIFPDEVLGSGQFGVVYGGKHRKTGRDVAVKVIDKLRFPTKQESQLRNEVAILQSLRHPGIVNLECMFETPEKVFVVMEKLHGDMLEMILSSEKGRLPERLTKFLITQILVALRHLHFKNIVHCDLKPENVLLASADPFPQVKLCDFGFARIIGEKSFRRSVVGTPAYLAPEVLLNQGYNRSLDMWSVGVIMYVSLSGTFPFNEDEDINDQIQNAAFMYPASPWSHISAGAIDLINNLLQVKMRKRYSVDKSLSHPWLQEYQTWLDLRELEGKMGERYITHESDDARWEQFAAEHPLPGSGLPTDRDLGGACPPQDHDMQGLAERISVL

[13] = biological target: T4, Serine/threonine-protein kinase D1 (Homo sapiens, UniProt Q15139); test: Inhibition of PKD1 assessed as inhibition of HDAC5 neuclear export
T4 sequence (Q15139 whole entry): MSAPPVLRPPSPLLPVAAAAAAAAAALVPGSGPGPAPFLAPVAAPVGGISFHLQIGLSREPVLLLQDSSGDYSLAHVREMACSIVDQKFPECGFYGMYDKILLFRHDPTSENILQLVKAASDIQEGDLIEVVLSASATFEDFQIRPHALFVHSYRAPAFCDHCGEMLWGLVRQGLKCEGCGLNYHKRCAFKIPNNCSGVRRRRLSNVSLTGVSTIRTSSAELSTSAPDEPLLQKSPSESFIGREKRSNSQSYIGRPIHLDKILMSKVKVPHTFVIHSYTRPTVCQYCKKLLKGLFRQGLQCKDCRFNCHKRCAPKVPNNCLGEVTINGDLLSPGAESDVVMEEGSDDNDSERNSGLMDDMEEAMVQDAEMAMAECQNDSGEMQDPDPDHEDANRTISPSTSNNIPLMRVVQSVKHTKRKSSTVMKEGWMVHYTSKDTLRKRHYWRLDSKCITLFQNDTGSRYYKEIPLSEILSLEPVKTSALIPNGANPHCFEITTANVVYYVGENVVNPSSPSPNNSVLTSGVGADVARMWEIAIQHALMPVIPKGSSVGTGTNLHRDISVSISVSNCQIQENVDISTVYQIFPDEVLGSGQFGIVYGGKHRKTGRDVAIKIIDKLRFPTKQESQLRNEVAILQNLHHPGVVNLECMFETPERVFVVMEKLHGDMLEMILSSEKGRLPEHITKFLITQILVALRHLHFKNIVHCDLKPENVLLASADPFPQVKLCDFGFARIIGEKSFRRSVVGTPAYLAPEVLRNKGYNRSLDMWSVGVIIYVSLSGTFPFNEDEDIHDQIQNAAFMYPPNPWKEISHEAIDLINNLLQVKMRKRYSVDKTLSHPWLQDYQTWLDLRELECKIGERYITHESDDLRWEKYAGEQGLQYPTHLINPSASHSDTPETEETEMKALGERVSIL
Procedure, shortened: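 Neonatal rat ventricular myocytes infected with adenovirus encoding GFP-HDAC5 and plated on gelatin-coated wells. Cells exposed to compound and stimulated with PGF2α for 2 h, then fixed. Cytoplasmic versus nuclear GFP intensity quantified by high-content imaging.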

[14] = biological target: T4, Serine/threonine-protein kinase D1; test: Inhibition of PKD1 by TR-FRET assay
Procedure, shortened: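 Full-length wild-type PKD1 expressed and purified from Sf9 cells, 0.2 μg/mL, in 35 mM Tris-HCl pH 7.5, 5 mM MgCl2, 0.02% Tween-20, 20 μM ATP, 1 mM DTT. Reaction started with 2 μM biotinylated syntide-2 and run 50 min at room temperature. Stopped with EDTA plus europium anti-rabbit IgG, anti-phospho-syntide-2 antibody and streptavidin-APC. LANCE TR-FRET 665/615 ratio read after 1 h. 11-point curves in triplicate gave IC50.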

Chain of Calcium/calmodulin-dependent protein kinase type 1D (Homo sapiens) (Q8IU85 whole entry, looked up): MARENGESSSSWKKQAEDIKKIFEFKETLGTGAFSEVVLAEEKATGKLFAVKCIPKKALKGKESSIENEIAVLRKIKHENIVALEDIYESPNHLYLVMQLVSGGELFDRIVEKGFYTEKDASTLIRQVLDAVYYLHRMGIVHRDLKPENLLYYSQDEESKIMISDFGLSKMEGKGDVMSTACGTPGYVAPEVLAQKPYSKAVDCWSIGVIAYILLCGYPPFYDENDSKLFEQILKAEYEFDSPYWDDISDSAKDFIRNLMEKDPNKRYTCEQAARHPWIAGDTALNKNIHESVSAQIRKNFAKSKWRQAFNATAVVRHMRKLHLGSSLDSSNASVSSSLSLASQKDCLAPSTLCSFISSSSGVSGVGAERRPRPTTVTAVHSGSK
Chain of Protein kinase C delta type (Homo sapiens) (Q05655 whole entry, looked up): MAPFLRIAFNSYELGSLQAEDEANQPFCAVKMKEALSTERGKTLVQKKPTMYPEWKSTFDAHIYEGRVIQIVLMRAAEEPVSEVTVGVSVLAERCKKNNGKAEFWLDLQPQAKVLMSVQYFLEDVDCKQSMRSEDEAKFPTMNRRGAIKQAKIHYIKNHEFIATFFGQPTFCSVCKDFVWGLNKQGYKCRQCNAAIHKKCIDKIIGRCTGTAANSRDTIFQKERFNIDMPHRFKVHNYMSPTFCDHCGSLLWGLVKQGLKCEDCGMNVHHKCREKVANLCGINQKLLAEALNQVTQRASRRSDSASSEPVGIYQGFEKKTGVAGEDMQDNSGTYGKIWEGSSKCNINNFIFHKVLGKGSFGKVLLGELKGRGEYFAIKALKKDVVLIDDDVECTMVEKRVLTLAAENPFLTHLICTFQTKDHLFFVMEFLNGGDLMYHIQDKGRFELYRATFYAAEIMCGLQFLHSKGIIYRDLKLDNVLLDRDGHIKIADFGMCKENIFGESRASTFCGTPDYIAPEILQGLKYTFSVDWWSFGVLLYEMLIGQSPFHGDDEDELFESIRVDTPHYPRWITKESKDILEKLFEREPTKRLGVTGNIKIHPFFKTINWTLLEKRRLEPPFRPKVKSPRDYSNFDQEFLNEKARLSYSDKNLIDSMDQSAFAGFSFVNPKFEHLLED
Chain of Calcium/calmodulin-dependent protein kinase type II subunit delta (Homo sapiens) (Q13557 whole entry): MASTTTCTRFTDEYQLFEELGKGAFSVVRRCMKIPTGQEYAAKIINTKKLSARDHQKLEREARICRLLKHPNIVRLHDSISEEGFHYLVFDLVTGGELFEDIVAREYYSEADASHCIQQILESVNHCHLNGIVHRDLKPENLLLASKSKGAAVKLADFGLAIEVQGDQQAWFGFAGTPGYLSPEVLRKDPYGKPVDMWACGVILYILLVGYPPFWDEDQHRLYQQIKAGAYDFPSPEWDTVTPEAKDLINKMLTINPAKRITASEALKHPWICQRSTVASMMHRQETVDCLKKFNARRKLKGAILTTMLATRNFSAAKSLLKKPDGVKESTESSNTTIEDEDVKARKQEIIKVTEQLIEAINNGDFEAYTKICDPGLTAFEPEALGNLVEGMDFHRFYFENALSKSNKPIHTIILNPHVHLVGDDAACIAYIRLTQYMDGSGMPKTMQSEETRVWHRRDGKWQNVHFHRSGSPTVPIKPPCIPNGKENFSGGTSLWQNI
Chain of Serine/threonine-protein kinase MARK2 (Homo sapiens) (Q7KZI7 whole entry): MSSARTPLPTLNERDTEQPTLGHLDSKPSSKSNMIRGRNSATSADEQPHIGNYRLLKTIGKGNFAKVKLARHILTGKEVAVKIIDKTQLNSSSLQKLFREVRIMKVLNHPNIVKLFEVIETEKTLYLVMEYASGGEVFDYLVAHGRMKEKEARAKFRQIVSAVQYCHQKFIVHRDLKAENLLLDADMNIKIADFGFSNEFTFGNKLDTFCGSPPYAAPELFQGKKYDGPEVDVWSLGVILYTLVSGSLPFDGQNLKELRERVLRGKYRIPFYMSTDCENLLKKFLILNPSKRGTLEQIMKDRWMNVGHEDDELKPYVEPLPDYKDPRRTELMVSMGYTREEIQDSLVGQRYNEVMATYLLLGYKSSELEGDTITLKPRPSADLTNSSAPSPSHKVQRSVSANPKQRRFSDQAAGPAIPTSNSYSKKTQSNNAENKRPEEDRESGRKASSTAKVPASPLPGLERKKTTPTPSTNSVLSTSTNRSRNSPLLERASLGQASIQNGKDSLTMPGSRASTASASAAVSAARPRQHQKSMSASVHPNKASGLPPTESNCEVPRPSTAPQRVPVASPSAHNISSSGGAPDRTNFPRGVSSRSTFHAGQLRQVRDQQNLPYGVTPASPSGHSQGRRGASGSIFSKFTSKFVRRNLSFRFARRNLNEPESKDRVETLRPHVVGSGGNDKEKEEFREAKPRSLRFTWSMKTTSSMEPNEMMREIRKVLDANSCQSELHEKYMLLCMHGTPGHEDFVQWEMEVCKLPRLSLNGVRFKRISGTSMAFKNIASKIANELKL
Chain of Serine/threonine-protein kinase MARK1 (Homo sapiens) (Q9P0L2 whole entry, looked up): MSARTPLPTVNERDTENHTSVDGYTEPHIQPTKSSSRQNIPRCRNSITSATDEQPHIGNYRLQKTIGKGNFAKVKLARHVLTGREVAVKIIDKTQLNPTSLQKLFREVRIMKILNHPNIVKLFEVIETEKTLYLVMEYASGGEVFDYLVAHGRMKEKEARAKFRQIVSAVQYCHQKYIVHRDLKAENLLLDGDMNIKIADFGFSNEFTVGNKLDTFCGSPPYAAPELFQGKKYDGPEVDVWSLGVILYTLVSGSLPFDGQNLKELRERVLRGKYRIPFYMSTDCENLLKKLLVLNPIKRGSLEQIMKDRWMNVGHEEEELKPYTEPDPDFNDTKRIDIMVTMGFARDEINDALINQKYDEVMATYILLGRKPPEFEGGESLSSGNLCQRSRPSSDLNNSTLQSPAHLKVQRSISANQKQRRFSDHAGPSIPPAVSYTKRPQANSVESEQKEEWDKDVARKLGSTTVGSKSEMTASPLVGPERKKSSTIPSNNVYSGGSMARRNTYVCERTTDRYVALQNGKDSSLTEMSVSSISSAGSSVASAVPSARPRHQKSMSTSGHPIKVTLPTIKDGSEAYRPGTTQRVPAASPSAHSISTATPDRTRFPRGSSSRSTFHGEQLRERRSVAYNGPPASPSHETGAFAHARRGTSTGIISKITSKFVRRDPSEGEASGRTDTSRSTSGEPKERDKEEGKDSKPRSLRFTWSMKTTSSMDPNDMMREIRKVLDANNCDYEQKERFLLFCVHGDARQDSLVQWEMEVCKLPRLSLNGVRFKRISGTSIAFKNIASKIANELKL
Chain of G protein-coupled receptor kinase 5 (Homo sapiens) (P34947 whole entry, looked up): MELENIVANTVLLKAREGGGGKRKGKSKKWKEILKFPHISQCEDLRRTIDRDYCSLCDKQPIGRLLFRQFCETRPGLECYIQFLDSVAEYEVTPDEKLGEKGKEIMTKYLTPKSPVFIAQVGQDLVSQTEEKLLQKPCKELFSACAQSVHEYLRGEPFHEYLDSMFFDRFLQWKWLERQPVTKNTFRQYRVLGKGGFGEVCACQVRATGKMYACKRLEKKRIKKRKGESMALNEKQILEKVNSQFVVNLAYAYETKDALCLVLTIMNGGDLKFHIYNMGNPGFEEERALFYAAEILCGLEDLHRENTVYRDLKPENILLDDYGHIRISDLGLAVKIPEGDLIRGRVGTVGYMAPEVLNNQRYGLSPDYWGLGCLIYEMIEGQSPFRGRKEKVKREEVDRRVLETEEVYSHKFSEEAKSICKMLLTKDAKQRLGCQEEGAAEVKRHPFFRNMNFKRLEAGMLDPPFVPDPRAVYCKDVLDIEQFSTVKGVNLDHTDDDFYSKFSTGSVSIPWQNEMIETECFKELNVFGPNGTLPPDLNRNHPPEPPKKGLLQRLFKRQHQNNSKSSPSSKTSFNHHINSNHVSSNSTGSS

Row | SMILES | inhibition [1] [%] | inhibition [2] [%] | half-life [3] [min] | AUC(0-t) at 8 h [4] [µM·h] | inhibition [5] [%] | inhibition [6] [%] | inhibition [7] [%] | inhibition [8] [%] | inhibition [9] [%] | inhibition [10] [%] | Ratio [11] | IC50 [12] [nM] | EC50 [13] [nM] | IC50 [14] [nM]
1 | c1cc2c(N3CCNCC3)nc(-c3ccnc(NC4CCCCC4)c3)cc2cn1 | 11 | 83 | 312 | 0.19 | 80 | 5 | 1 | 51 | 34 | 82 | – | – | – | –
2 | N#Cc1cc(-c2ccnc(NC3CCCCC3)c2)nc(N2CCNCC2)c1 | – | – | – | – | – | – | – | – | – | – | 0.44 | 130 | 66 | 18
